# SR-BI DiI-HDL act = activators of SR-BI mediated HDL lipid uptake; CHO ldlA[mSR-BI] cells, DiI-HDL uptake fluorescence, 3 h; 100 = double the neutral-control signal; activation, % at 12.5 µM; 0.096% of 320,000 active;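 active means mean replicate activation of at least 60% and every replicate at or above 60%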;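 further: 0% = median plate neutral-control signal and 100% = twice that signal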
#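 material = CHO ldlA[mSR-BI] cells | medium = Ham's F12 with 0.5% BSA, HEPES 25 mM, pH 7.4 | reagent = fluorescent DiI-HDL, 10 µg/mL final | compound dosing = single-point compound dose | incubation = 3 h, 37 °C | measured by = bottom-read fluorescence, 550/595 nm | measure = HDL uptake via cellular fluorescence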
# SR-BI HDL uptake = mouse SR-BI HDL lipid transfer inhibition. Q61009. ldlA[mSR-BI] CHO cells, DiI-HDL uptake fluorescence, 3 h. inhibition, % at 12.5 µM. 0.96% of 320,000 active;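 active means mean replicate inhibition of at least 70% and a set share of replicates each scoring 70 or more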;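 further: 0% = median of neutral control wells and 100% = median of positive control wells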
# Target sequence (Q61009 whole entry, looked up): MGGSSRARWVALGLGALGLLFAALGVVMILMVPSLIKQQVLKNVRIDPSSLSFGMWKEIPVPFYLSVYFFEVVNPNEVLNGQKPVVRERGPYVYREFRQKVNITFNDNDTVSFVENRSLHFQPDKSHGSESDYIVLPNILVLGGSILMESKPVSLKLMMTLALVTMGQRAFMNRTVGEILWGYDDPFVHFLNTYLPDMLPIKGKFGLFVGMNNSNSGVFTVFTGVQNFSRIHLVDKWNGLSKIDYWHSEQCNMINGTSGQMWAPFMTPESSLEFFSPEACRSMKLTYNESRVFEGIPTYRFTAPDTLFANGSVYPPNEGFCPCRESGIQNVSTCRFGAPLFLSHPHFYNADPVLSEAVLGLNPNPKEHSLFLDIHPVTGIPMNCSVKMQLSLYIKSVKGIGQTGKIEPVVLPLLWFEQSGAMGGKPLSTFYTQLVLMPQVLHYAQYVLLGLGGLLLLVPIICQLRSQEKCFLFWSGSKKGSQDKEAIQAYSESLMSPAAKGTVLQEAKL
# CDK5 inh = blocks human CDK5/p35 kinase activity. Q00535+Q15078. Recombinant CDK5/p35, ADP-Glo luminescence, 60 min. inhibition, % at 10 µM. 0.01% of 330,000 active;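 active means highest replicate inhibition of at least 50% and at least 75% of replicates reaching 50%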;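 further: plate controls were DMSO neutral control for no effect and GW8510 at 10 µM for full effect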
# dFosB act-1 = mouse delta FosB homodimer activation | P13346 | purified delta FosB, TAMRA-CDK5 oligo fluorescence polarization; percent of positive-control signal above neutral wells | activation, % at 25 µM | 0.99% of 340,000 active | AID 493131;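 active means mean activation above about 17%, with every replicate also reaching it, limit read from the data, passing the limit was not always enough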
# dFosB act-2 = delta FosB (mouse) homodimer activation. shares compounds with dFosB act-1. purified delta FosB, TAMRA-CDK5 oligo fluorescence polarization; normalised: neutral wells 0, positive control 100. activation, % at 24.9 µM. 2,400 tested, under 10 active. AID 588690;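 active means highest replicate activation at or above 34% and every replicate reaching that threshold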;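 further: higher polarization means more probe DNA bound by delta FosB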
# Starred values were filed as active, the others as inactive; ? = inconclusive; / = not tested or not shown. Rows were chosen to be rich in hits. Some 2% of all compounds tested hit in one or more screens of this group.
SMILES,SR-BI DiI-HDL act,SR-BI HDL uptake,CDK5 inh,dFosB act-1,dFosB act-2
CCn1c(SCC(=O)Nc2ccc(C(C)=O)cc2)nc2c([nH]c3ccccc32)c1=O,-18.4,18.4,-1.5,32.8*,2.6
CCCCn1c(N)c(N(CC(C)C)C(=O)C2CCN(S(=O)(=O)c3ccc(OCC)cc3)CC2)c(=O)[nH]c1=O,-4.6,4.6,-0.8,19.1*,4.3
COc1ccc(-c2oc3ccc(-c4ccc(OC)nc4)cc3c2-c2ccc(OC)cc2)cc1,-45.9,45.9,-0.3,-4.2,/
CCc1nnc(NC(=O)CCN2C(=O)C3CCCCC3C2=O)s1 (stereo not drawn),8.6,-8.6,1.6,-2.1,/
CN(CC(=O)Nc1ccc(Cl)c(C(F)(F)F)c1)C(=O)c1cc(=O)[nH]c2ccccc12,8.0,-8.0,-1.2,-21.5,/
CCCCN(CCCNC(=O)Cn1nc(CC)n2c(cc3sc(C)cc32)c1=O)Cc1ccccc1,0.0,0.0,0.2,34.7*,1.3
CC(NC(=O)Cc1ccc(Br)cc1)c1ccccc1 (stereo not drawn),28.1,-28.1,-0.6,-0.2,/
C/C=C(\C)CN1CCCC(N(C)CCc2ccc(OC)c(OC)c2)C1 (stereo not drawn),-11.6,11.6,0.0,-12.4,/
COc1cccc(COC(=O)c2ccc(S(=O)(=O)N3CCC(C)CC3)cc2)c1OC,1.7,-1.7,-1.7,6.3,/
CCOc1ccc2nc(NC3=NC(C)(C)C=C(C)N3)nc(C)c2c1,-54.5,54.5,-3.3,23.5*,5.3
O=C(C[C@H]1C/C=C\C[C@H](NC(=O)OCC2c3ccccc3-c3ccccc32)C(=O)O[C@@H](c2ccccc2)CNC1=O)NCCO,-40.5,40.5,-5.9,?,/
Cc1ccc(Cn2c(=N)n(CC(=O)c3ccccc3)c3ccccc32)cc1,-3.3,3.3,0.3,30.3*,8.1
O=C(Nc1cccc([N+](=O)[O-])c1)c1cccc(C(=O)Nc2cccc([N+](=O)[O-])c2)c1,8.2,-8.2,0.1,33.7*,-1.4
Cc1ccc(NC(=O)c2ncc(Cl)c(Cl)c2Cl)cc1C,0.0,0.0,-2.6,26.4*,-0.2
Cc1ccc(-n2ccnc2SCC(=O)c2c(N)n(C3CC3)c(=O)[nH]c2=O)cc1C,6.5,-6.5,-0.6,-11.6,/
COc1ccccc1C1CC(c2ccccc2)=NN1S(=O)(=O)c1ccccc1 (stereo not drawn),-9.6,9.6,-1.1,-6.8,/
COc1cc(/C=N/N(c2ccccc2)c2ccccc2)ccc1O,-12.2,12.2,-0.2,-1.0,/
C=CCn1c(SCC(=O)NCc2ccc3c(c2)OCO3)nc2scc(-c3ccc(F)cc3)c2c1=O,37.1,-37.1,-0.1,45.4*,1.4
Cn1c(=O)oc2cc(S(=O)(=O)N3CCCC(C(=O)NCc4ccc5c(c4)OCO5)C3)ccc21 (stereo not drawn),7.5,-7.5,0.3,46.3*,2.3
Nc1c(N(CCC2=CCCCC2)C(=O)Cc2ccc(F)cc2)c(=O)[nH]c(=O)n1Cc1ccccc1,-16.5,16.5,1.4,3.7,/
NC(=O)c1ccsc1NC(=O)Cc1ccc([N+](=O)[O-])cc1,-15.0,14.9,-1.6,-9.8,/
Cc1cccc(NC(=O)C2(c3ccccc3)CCOCC2)c1,7.0,-7.0,0.0,3.8,/
CC(C)c1nnc(NC(=O)CCC(=O)Nc2ccc3cn[nH]c3c2)s1,/,/,0.5,6.5,/
N=c1oc2cc(O)ccc2cc1C(=O)Nc1ccc(Cl)cc1,-2.3,2.3,0.0,27.2*,0.5
CCOC(=O)c1cc(-c2ccccc2)sc1NC(=O)COC(=O)c1cccc(S(N)(=O)=O)c1,-17.1,17.1,1.5,24.2*,-1.8
SMILES,SR-BI DiI-HDL act,SR-BI HDL uptake,CDK5 inh,dFosB act-1,dFosB act-2
Cc1csc(NC(=O)COc2ccc3c(C)cc(=O)oc3c2)n1,-10.9,10.9,-0.5,54.0*,3.6
Cc1cc2c(cc1S(=O)(=O)N1CCOCC1)NC(=O)CO2,-2.2,2.2,-0.3,0.7,/
O=[N+]([O-])c1ccc2c(c1)/C(=N\O)c1ccccc1-2,13.4,-13.4,0.1,27.1*,1.6
O=c1[nH]c(Cn2nnc(-c3ccccc3)n2)nc2scc(-c3ccccc3)c12,-10.6,10.6,0.9,34.5*,0.2
COc1ccc(-c2cc(=O)oc3c(C)c(OC(C)C(=O)Nc4ccc(CN5CCOCC5)cc4)ccc23)cc1 (stereo not drawn),-29.8,29.8,1.5,43.1*,6.9
CCc1ccc2nc(N(CCCN(C)C)C(=O)c3ccc(S(=O)(=O)N4CCc5ccccc5C4)cc3)sc2c1,7.1,-7.1,-1.2,46.8*,-4.1
CCOc1ccc(-c2c(C)sc3nc[nH]c(=O)c23)cc1,-5.0,5.0,-1.4,3.2,/
COc1ccc(Cl)cc1NC(=O)CSc1nnc(C2CC2)n1C,2.3,-2.3,0.0,-8.7,/
CS(=O)(=O)N(CC(=O)N/N=C/c1cc2c(cc1Br)OCO2)c1ccccc1Br,-29.7,29.7,1.8,26.6*,7.0
CC1CCC(C(=O)NC(C(=O)NCCc2ccc(S(N)(=O)=O)cc2)C(C)C)CC1 (stereo not drawn),-4.3,4.3,-1.2,21.1*,4.6
COc1ccc(NS(=O)(=O)c2cccc(NC(=O)COc3ccccc3[N+](=O)[O-])c2)cc1,-28.1,28.1,-2.3,25.0*,1.4
CCOc1ccc(NC(=O)c2ccc(NC(=O)Cc3n[nH]c(=O)c4ccccc34)cc2)cc1,-39.5,39.5,1.1,110.7*,-7.4
CN(C(=O)COC(=O)C1COc2ccccc2O1)c1c(N)n(Cc2ccccc2)c(=O)[nH]c1=O (stereo not drawn),17.6,-17.6,-1.5,0.7,/
O=C1c2cccc(OCc3ccc(F)cc3)c2CCN1Cc1ccccc1,-25.4,25.4,-1.6,-3.3,/
COc1ccc(/C=C/C(=O)NC(=S)NNC(=O)[C@H]2C[C@@H]2c2ccccc2)cc1OC,-14.3,14.3,-2.8,71.2*,4.4
Cn1cc(C(=O)N/N=C/C2=C(N3CCOCC3)C(=C\c3ccccc3)/CC2)ccc1=O,-47.5,47.5,-0.1,-0.6,/
COc1ccc(OC)c(/C=N/NC(=O)c2[nH]nc3c2CCc2ccccc2-3)c1,-43.0,43.0,1.0,22.8*,0.5
O=C(N/N=C/c1cc2c(cc1Br)OCO2)c1c[nH]c2ccccc12,-3.2,3.2,-0.6,28.7*,1.6
O=C(COc1ccc(Cl)cc1Cl)Nc1c(-c2cccs2)nc2ccccn12,9.5,-9.5,-1.8,118.7*,1.6
Cc1ccccc1OCC(O)CN1CCN(CCN2C(=O)c3cccc4cccc(c34)C2=O)CC1 (stereo not drawn),-44.2,44.2,-0.3,49.9*,0.2
O=C(N1CCCCC1)N1CCN(S(=O)(=O)c2ccc(Cl)cc2)CC1,27.3,-27.3,-0.1,-9.4,/
Cn1nc(C(F)(F)F)c2cc(C(=O)Nc3ccc(F)c(Cl)c3)sc21,-72.8,?,1.1,-3.2,/
CC1=C(C#N)C(=O)NC(C)(C)C1,-4.5,4.5,-0.1,2.2,/
Cc1cc(NC(=O)CSc2nc3ccccc3c(=O)n2Cc2ccc(F)cc2)no1,-17.8,17.8,-0.5,41.6*,5.3
Cc1ccccc1N(C(=O)c1snc(C(N)=O)c1N)C(C(=O)NCc1ccccc1)c1ccc(O)cc1 (stereo not drawn),/,/,-3.9,40.9*,4.9
